The text below walks through data of ChEMBL document CHEMBL1140935, “Potent and selective inhibitors of breast cancer resistance protein (ABCG2) derived from the p-glycoprotein (ABCB1) modulator tariquidar” (J Med Chem, 2009).

SMILES strings stand for the structures. Activity calls are given as the source filed them. No cut-off for these calls is given here. Some results are limits rather than exact numbers.

One may read the IC50 as the concentration needed to halve the response being measured. For orientation: inhibition means the change of the read-out against control, counted positive when it falls.

Data set [1] has as its target T1, ATP-binding cassette sub-family C member 2 (Homo sapiens, UniProt Q92887). Briefly: Inhibition of ABCC2 overexpressed in MDCK cells […] up to 50 uM by flow cytometric-based chloromethylfluorescein-diacetate accumulation assay. In kind it is cell-based. Particulars: dog. (In flow cytometry, cells or beads pass a laser one at a time.)
Data set [2] has as its target T2, Broad substrate specificity ATP-binding cassette transporter ABCG2 (Homo sapiens, UniProt Q9UNQ0).
T2 sequence (Q9UNQ0 whole entry): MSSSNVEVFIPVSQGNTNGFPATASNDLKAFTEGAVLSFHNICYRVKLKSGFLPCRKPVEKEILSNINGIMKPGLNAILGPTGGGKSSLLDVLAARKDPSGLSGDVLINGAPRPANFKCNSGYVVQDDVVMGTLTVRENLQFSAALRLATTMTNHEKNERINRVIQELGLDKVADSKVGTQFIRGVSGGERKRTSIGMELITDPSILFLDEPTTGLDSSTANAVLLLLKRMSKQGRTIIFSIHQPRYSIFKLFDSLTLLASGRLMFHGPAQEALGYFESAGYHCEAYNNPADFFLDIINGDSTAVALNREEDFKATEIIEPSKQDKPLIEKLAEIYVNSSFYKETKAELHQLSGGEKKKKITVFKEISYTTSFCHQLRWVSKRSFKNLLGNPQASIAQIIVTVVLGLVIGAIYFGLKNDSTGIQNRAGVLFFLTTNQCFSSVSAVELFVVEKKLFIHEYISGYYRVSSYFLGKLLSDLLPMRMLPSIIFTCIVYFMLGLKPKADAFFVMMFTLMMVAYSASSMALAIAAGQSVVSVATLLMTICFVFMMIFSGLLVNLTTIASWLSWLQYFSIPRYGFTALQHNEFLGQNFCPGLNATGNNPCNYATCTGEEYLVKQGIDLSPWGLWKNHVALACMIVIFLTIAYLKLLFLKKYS
In words: Inhibition of ABCG2 over-expressed in human MCF7/Topo cells at 7 to 10 uM by flow cytometric-based mitoxantrone efflux assay relative to fumitremorgin C. The class given is cell-based. The method, boiled down:
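MCF-7/Topo cells, 1 × 10^6/mL, loaded 30 min at 37 °C with 20 µM mitoxantrone plus compound, then 1 h efflux in drug-free medium; flow cytometry. Maximal inhibition = effect at highest tested concentration (7 or 10 µM) relative to 10 µM fumitremorgin C (100%, ice-kept sample); geometric mean fluorescence.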

Data set [3] has as its target T2, Broad substrate specificity ATP-binding cassette transporter ABCG2. In words: Inhibition of ABCG2 overexpressed in human MCF7/Topo cells by flow cytometric-based mitoxantrone efflux assay. In kind it is cell-based. The gist of the method: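 MCF-7/Topo cells, 1 × 10^6/mL, incubated 30 min at 37 °C/5% CO2 with 20 µM mitoxantrone and graded modulator; washed, 1 h efflux in drug-free medium at 37 °C, PBS resuspension, flow cytometry.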

For data set [4], the target named is T3, ATP-dependent translocase ABCB1 (Homo sapiens, UniProt P08183). Briefly: Inhibition of ABCB1 overexpressed in human KBv1 cells by flow cytometric-based calcein-AM efflux assay. In kind it is cell-based.
T3 sequence (P08183 whole entry): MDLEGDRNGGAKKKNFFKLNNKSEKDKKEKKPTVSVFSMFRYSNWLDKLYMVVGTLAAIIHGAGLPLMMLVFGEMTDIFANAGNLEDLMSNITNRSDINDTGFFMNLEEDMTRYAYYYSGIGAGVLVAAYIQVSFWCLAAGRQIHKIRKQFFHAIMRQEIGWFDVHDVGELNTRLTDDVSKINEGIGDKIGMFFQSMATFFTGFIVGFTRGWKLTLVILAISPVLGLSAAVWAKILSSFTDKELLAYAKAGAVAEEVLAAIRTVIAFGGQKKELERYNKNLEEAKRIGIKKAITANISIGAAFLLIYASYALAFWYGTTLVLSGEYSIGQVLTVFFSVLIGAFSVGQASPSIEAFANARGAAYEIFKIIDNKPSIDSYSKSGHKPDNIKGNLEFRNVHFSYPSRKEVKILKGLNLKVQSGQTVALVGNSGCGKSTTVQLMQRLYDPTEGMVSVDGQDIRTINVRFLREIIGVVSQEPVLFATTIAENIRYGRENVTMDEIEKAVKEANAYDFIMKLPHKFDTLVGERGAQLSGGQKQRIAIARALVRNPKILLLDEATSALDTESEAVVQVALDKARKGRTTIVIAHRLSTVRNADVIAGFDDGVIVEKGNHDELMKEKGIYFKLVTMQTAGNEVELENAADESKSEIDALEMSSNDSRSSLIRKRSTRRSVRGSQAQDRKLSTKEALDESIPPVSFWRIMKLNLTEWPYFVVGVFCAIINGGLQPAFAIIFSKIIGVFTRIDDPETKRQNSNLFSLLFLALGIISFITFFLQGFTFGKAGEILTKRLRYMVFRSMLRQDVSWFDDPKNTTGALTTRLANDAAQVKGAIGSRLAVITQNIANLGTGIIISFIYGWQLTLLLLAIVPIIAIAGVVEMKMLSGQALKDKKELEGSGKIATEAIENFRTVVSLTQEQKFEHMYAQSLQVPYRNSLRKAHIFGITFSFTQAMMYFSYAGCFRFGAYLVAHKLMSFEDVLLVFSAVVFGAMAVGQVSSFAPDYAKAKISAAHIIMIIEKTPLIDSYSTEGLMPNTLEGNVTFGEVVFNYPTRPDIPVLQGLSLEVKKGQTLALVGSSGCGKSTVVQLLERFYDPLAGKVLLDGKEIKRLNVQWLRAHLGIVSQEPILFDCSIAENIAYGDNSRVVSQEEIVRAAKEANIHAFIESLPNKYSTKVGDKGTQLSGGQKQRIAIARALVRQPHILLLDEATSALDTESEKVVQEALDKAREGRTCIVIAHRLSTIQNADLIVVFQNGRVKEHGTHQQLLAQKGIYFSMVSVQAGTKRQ
Data set [5] has as its target T1, ATP-binding cassette sub-family C member 2. Briefly: Inhibition of ABCC2 overexpressed in MDCK cells […] by flow cytometric-based chloromethylfluorescein-diacetate accumulation assay. In kind it is cell-based.
The target in data set [6] is T4, ABCB1 (Homo sapiens, UniProt P08183). Briefly: Inhibition of ABCB1 overexpressed in human KBv1 cells at 100 uM by flow cytometric-based calcein-AM efflux assay. The class given is cell-based. Particulars: KBv1 cells overexpressing ABCB1, probe calcein-AM. The gist of the method:
(§1)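 Done on KBv1 cells (ABCB1-overexpressing KB subclone), maintained in DMEM with 10% FCS and 270 ng/mL vinblastine. Intracellular calcein fluorescence from calcein-AM was measured by flow cytometry in the presence of test compound.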

For data set [7], the target named is T4, ABCB1. Briefly: (§2) Inhibition of ABCB1 overexpressed in human KBv1 cells at 10 uM by flow cytometric-based calcein-AM efflux assay. The class given is cell-based. The following applies: KBv1 cells overexpressing ABCB1, probe calcein-AM. The gist of the method: as §1
Data set [8] concerns MCF7. In words: Potentiation of ABCG2 positive topotecan-induced cytotoxicity in topotecan-resistant human MCF7 cells at 100 nM by chemosensitivity assay.
Data set [9] deals with T3, ATP-dependent translocase ABCB1. Described as §2. In kind it is cell-based. The following applies: kbv1, 10 µM. The method, boiled down: as §1
For data set [10], the system named is MCF7. In words: Cytotoxicity against ABCG2 positive topotecan-resistant human MCF7 cells up to 500 uM by chemosensitivity assay. In kind it is functional, cell-based. The method, boiled down: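 MCF-7/Topo cells (ABCG2-overexpressing, kept in EMEM with 5% FCS and 0.55 µM topotecan) were seeded into 96-well plates and grown 2-3 days. Test compound alone was then given under permanent exposure, against vehicle, with 16 wells per concentration. Cells were fixed with glutardialdehyde at various times and stained with crystal violet. A578 was read and corrected T/C% calculated.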

For data set [11], the system named is MCF7. In words: Cytotoxicity against ABCG2 positive topotecan-resistant human MCF7 cells up to 100 nM by chemosensitivity assay.
The nature of data set [12]: Cytotoxicity against ABCG2 negative human U373MG cells by chemosensitivity assay. In kind it is ADME, cell-based. The following applies: u-373mg atcc. The gist of the method:
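Proliferating ABCG2/ABCB1-nonexpressing U-373 MG glioblastoma cells (EMEM, 5% FCS, 37 °C, 5% CO2) seeded in 96-well plates, medium replaced after 2-3 days with drug or vehicle (1000-fold feed solutions); 16 wells per concentration. Cells fixed with glutardialdehyde at various times, stained with crystal violet, absorbance 578 nm; corrected T/C and cytocidal effect calculated.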

T4 sequence (P08183 whole entry): as above
T1 sequence (Q92887 whole entry): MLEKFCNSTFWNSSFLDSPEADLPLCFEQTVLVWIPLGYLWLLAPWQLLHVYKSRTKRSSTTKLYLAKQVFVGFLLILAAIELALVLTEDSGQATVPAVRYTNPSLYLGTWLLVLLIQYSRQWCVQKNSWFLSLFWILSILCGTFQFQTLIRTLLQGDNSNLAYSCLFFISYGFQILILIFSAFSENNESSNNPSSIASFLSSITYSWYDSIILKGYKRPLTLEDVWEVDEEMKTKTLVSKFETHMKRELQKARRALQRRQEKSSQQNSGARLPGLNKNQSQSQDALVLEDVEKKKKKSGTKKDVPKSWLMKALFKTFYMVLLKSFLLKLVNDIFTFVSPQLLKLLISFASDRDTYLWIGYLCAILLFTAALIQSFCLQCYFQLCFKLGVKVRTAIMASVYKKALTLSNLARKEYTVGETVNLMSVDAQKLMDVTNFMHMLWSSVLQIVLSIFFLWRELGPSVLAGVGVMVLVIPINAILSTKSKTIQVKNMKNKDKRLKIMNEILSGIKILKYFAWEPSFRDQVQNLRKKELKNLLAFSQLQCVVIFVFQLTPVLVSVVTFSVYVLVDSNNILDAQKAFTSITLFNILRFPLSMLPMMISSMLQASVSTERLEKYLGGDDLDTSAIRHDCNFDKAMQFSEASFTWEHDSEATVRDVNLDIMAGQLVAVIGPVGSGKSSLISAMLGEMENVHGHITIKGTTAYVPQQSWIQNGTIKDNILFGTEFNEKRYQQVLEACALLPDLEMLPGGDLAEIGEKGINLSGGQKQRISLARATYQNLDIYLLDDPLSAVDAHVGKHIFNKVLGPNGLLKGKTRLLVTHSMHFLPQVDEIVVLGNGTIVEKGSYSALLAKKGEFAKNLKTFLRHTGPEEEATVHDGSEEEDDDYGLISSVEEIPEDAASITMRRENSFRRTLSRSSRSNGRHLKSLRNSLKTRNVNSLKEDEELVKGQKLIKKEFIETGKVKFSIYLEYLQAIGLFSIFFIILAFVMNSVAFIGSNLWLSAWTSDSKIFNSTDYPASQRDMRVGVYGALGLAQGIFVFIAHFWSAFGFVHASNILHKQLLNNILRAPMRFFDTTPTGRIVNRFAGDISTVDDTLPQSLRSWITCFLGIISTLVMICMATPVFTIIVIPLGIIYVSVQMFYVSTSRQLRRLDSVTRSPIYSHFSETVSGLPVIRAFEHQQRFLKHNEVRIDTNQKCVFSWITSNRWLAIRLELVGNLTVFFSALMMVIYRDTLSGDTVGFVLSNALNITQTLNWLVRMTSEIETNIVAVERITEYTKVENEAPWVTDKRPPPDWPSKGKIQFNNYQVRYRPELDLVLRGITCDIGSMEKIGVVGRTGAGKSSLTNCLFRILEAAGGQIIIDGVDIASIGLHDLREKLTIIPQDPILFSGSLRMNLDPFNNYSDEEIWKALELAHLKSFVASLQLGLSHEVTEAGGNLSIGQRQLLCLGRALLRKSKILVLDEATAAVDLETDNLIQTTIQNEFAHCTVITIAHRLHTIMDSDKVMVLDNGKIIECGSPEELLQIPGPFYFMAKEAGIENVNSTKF

With `COc1cc2c(cc1OC)CN(CCc1ccc(NC(=O)c3cc(NC(=O)c4cnc5ccccc5c4)c(OC)c(OC)c3)cc1)CC2`, the Activity result in data set [1] is “Not Active”. Further, in data set [2], the “inhibition (INH)” value is given as 36%. For the same compound, the IC50 in data set [3] was 0.858 µM; in data set [4], over 17 µM.

Consider `COC(=O)c1ccc(C(=O)Nc2ccc(CCN3CCc4cc(OC)c(OC)cc4C3)cc2)cc1NC(=O)c1cnc(C)cn1`, for which the “inhibition (INH)” value in data set [2] amounted to 44%. Further, the IC50 in [3] is 0.552 µM; in [4] it was over 57 µM; in [5] it was over 20 µM.

Take `COc1ccc2c3c([nH]c2c1)[C@H](C=C(C)C)N1C(=O)[C@@H]2CCCN2C(=O)[C@@H]1C3` [FUMITREMORGIN]: the Activity entry in data set [1] was “Not Active”. Further, in data set [2], the “inhibition (INH)” value was 100%. Moreover, on ABCB1 [6], the inhibition at 100 µM is 22%. Moreover, the half-inhibitory concentration (IC50) in [3] is over 11 µM. Also, the inhibition at 10 µM on ABCB1 [7] was 0.8%.

As to `COc1cc2c(cc1OC)CN(CCc1ccc(NC(=O)c3cccc4c(=O)c5cccc(OC)c5[nH]c34)cc1)CC2`, the Activity result in data set [1] is “Not Active”. Besides, the “inhibition (INH)” value in [2] is reported as 46%.

Turning to `COC(=O)c1ccc(C(=O)Nc2ccc(CCN3CCc4cc(OC)c(OC)cc4C3)cc2)cc1NC(=O)c1ccc2ccccc2n1`, the “inhibition (INH)” value in [2] is reported as 56%. In addition, the result in the data set with MCF7 [8] was Active. Also, the IC50 in data set [3] is 0.06 µM; in [4], over 29 µM; in data set [5] it was over 20 µM.

As to `COc1cc(NC(=O)c2cnc3ccccc3c2)cc(C(=O)Nc2ccc(CCN3CCc4cc(OC)c(OC)cc4C3)cc2)c1`, the Activity result in data set [1] was “Not Active”. Also, in data set [2], the “inhibition (INH)” value was 43%. Besides, the IC50 was 0.977 µM in data set [3] and over 15 µM in data set [4].

Turning to `COC(=O)c1ccc(C(=O)Nc2ccc(CCN3CCc4cc(OC)c(OC)cc4C3)cc2)cc1NC(=O)c1cnccn1`, in data set [2], the “inhibition (INH)” value was 38%. Also, the IC50 was 0.632 µM in data set [3], over 20 µM in data set [4] and over 50 µM in data set [5].

In [5], `CN(C)C(=O)CCSC(SCCC(=O)O)c1cccc(/C=C/c2ccc3ccc(Cl)cc3n2)c1` (stereo unspecified) [MK-571] yielded an IC50 of over 1 µM.

With `CCCCC/C=C\C\C=C/C=C/C=C/[C@@H](SC[C@@H](NC(=O)CC[C@H](N)C(=O)O)C(=O)NCC(=O)O)[C@@H](O)CCCC(=O)O` [LEUKOTRIEN C4], the IC50 in data set [5] is under 0.15 µM.

As to `COC(=O)c1ccc(C(=O)Nc2ccc(CCN3CCc4cc(OC)c(OC)cc4C3)cc2)cc1NC(=O)c1cnc2ccccc2n1`, the “inhibition (INH)” value in [2] is listed as 55%. In addition, the IC50 in data set [3] is 0.183 µM; in data set [4] it was over 34 µM.

Consider `COc1ccc(C(=O)Nc2ccc(CCN3CCc4cc(OC)c(OC)cc4C3)cc2)cc1NC(=O)c1cnc2ccccc2c1`, for which the Activity result in data set [1] is “Not Active”. In data set [2], the “inhibition (INH)” value is listed as 63%. The results for the IC50 in [3] and in data set [4] were 0.317 µM and over 6 µM, respectively.

On to `COC(=O)c1ccc(C(=O)Nc2ccc(CCN3CCc4cc(OC)c(OC)cc4C3)cc2)cc1NC(=O)c1cccnc1`, for which the “inhibition (INH)” value in [2] stood at 47%. Further, the values for the IC50 in data set [3], in data set [4] and in data set [5] were 1.02 µM, over 14 µM and over 20 µM, respectively.

Consider `COc1cc2c(cc1OC)CN(CCc1ccc(NC(=O)c3cc(OC)c(OC)cc3NC(=O)c3cnc4ccccc4c3)cc1)CC2`, for which the Activity entry in data set [1] is listed as “Not Active”. The “inhibition (INH)” value in data set [2] is recorded as 39%. The same compound showed an IC50 in data set [3] of 0.916 µM.

Take `COC(=O)c1ccc(C(=O)Nc2ccc(CCN3CCc4cc(OC)c(OC)cc4C3)cc2)cc1NC(=O)c1ccc2ncccc2c1`: the “inhibition (INH)” value in data set [2] came out at 25%. The compound further registered an IC50 in [3] of 0.179 µM. Further, the Activity entry in data set [9] is “Not Active”.

As for `COc1cc2c(cc1OC)CN(CCc1ccc(NC(=O)c3ccc(C)c(NC(=O)c4cnc5ccccc5c4)c3)cc1)CC2`, the “inhibition (INH)” value in data set [2] turned out to be 52%. The IC50 was 1.99 µM in data set [3], over 15 µM in [4] and over 50 µM in [5].

With `COc1ccc2c3c([nH]c2c1)[C@H](CC(C)C)N1C(=O)[C@H](CCC(=O)OC(C)(C)C)NC(=O)[C@@H]1C3`, the result with MCF7 [10] and with MCF7 [8] was Active. Further, the inhibition at 10 µM on ABCB1 [7] is 1.6%. The compound also came in with an IC50 in data set [5] of over 50 µM.

For `COC(=O)c1ccc(C(=O)Nc2ccc(CCN3CCc4cc(OC)c(OC)cc4C3)cc2)cc1NC(=O)c1cnc2ccccc2c1`, the Activity result was “Not Active” in [1] and “Toxic” in data set [12]. Besides, in the data set on MCF7 [11], the result was Active. The “inhibition (INH)” value in [2] is on record as 41%. Moreover, the IC50 in data set [3] is 0.119 µM; in data set [4], 9.45 µM.
